Assay results published in ChEMBL document CHEMBL3352788, “Characterization of selective exosite-binding inhibitors of matrix metalloproteinase 13 that prevent articular cartilage degradation in vitro” (J Med Chem, 2014).

Experiments:
[1] = molecular target: T1, Cytochrome P450 1A2 (Homo sapiens, UniProt P05177); test: Inhibition of CYP1A2 (unknown origin) using tacrin substrate; assay type: ADME
T1 sequence (P05177 whole entry): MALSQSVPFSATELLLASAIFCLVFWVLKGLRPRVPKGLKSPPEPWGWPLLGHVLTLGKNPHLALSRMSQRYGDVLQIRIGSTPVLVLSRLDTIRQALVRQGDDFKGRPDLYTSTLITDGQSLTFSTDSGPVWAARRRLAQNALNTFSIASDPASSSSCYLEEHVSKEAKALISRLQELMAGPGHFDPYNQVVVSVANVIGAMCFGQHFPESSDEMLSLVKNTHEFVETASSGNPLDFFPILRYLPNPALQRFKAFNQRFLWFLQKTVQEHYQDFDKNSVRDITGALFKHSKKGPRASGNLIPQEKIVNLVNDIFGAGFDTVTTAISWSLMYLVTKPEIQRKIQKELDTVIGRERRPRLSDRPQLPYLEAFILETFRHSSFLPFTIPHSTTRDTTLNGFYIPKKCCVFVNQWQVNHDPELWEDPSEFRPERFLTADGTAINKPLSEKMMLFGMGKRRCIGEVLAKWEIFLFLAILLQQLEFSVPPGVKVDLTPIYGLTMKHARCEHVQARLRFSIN
Outline: (§1)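 Human liver microsomes with probe substrate and an NADPH-regenerating system in 0.1 M potassium phosphate pH 7.4 at 37 °C, run in duplicate. Inhibitor at 0–20 μM (0–2.5 μM for one compound), eight concentrations. Reactions were stopped with acetonitrile/formic acid containing isotope-labelled internal standard, and metabolite area ratios were compared with and without inhibitor. IC50 was taken by linear interpolation between bracketing concentrations.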

[2] = molecular target: Cytochrome P450 2D6 (Homo sapiens, UniProt P10635); test: Inhibition of CYP2D6 (unknown origin) using dextromethophan substrate; assay type: ADME; outline: as §1
Cytochrome P450 2D6, sequence (P10635 whole entry): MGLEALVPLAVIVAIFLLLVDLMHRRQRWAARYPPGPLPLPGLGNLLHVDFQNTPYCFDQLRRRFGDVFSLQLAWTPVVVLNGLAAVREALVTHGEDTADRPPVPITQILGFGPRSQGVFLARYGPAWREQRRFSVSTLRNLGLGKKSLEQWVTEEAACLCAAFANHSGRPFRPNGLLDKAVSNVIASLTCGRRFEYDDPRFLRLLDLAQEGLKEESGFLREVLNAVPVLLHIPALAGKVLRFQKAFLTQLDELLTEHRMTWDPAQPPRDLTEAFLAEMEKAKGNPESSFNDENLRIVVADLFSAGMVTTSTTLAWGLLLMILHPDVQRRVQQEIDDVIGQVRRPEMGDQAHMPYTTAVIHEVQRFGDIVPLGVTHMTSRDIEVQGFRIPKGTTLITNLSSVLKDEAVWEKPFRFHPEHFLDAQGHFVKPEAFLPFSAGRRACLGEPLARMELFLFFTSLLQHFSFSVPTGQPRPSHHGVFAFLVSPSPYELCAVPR

[3] = molecular target: Furin (Homo sapiens) (UniProt P09958); test: Inhibition of recombinant human furin using RRVKRSLD substrate at up to 20 uM after 3 hrs
Furin (Homo sapiens), sequence (P09958 whole entry): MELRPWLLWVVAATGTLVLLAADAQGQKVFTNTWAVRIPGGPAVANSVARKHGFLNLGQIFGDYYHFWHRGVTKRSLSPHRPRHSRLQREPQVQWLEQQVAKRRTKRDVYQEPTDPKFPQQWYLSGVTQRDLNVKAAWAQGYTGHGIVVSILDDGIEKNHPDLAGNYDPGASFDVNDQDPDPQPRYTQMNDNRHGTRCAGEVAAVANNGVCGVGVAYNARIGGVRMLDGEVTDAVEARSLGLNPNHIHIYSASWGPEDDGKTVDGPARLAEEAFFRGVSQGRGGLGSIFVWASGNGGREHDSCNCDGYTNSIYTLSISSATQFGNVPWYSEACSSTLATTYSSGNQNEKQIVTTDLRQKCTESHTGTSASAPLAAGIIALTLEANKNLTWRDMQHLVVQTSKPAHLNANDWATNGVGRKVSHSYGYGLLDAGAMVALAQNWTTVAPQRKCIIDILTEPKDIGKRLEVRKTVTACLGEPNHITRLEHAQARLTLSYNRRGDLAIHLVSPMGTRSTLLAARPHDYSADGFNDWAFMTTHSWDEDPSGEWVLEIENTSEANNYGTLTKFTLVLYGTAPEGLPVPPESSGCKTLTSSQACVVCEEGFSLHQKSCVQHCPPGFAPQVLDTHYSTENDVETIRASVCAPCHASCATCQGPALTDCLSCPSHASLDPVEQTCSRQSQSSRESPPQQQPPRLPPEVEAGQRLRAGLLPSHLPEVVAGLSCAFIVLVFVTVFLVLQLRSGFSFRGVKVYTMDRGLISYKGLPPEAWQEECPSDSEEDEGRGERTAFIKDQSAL
Outline: (§2)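 Each protease was preincubated 30 min at 25 °C with compound in its assay buffer. Peptide substrate was then added and the reaction ran 3 h at 25 °C before quenching with SDS/EDTA/iodoacetate. Substrate-to-product conversion (%) was read by microfluidic electrophoresis. Compounds were tested in singlicate as 12-point 3-fold dilutions from 20 μM to 0.1 nM. IC50 was taken as the concentration giving 50% of no-compound control activity.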

[4] = molecular target: T2, Caspase-6 (Homo sapiens) (UniProt P55212); test: Inhibition of recombinant human caspase 6 using VEHDGG substrate at up to 20 uM after 3 hrs
T2 sequence (whole entry): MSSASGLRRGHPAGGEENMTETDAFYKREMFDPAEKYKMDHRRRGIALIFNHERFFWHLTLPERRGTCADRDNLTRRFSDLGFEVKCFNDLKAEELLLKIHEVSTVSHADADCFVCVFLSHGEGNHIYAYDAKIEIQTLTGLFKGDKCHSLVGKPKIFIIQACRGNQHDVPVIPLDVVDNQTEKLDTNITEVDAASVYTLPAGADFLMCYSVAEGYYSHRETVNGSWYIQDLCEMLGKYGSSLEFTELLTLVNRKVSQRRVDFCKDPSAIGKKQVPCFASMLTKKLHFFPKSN
Outline: (§3)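 Outsourced microfluidic protease panel. Compound was preincubated with each protease for 30 min at 25 °C, then peptide substrate was added for 3 h at 25 °C and quenched with SDS/EDTA/iodoacetate. Substrate-to-product conversion was measured on LabChip. Compounds were tested singly in a 12-point 3-fold dilution series, top 20 μM (5 μM for two reference compounds).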

[5] = molecular target: 72 kDa type IV collagenase (Homo sapiens) (UniProt P08253); test: Inhibition of recombinant human MMP-2 using GRIGFL substrate up to 20 uM; outline: as §3
72 kDa type IV collagenase (Homo sapiens), sequence (P08253 110-660 limits assumed): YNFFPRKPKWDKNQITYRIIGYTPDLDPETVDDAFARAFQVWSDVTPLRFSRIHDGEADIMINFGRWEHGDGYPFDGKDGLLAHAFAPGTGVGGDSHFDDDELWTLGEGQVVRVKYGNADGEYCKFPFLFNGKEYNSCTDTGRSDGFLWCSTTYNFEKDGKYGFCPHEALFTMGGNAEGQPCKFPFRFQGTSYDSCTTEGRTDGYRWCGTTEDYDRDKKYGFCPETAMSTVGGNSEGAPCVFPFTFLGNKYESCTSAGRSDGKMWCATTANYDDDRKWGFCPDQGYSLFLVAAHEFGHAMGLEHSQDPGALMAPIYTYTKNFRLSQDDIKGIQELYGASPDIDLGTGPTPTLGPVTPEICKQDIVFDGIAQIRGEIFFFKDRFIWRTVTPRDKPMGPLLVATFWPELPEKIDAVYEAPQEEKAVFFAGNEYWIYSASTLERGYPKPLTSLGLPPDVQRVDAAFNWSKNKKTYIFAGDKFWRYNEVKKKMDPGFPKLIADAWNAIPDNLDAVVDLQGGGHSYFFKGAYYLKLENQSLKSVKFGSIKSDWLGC

[6] = molecular target: Urokinase-type plasminogen activator (Homo sapiens) (UniProt P00749); test: Inhibition of recombinant human uPA using GRTSSVEP substrate at up to 20 uM after 3 hrs; outline: as §2
[7] = molecular target: Prothrombin (Homo sapiens) (UniProt P00734); test: Inhibition of recombinant human thrombin using PRTLT substrate at up to 20 uM after 3 hrs; outline: as §2
[8] = molecular target: T3, Cathepsin K (Homo sapiens) (UniProt P43235); test: Inhibition of recombinant human cathepsin K using HHQKLVFFAE substrate at up to 20 uM after 3 hrs; outline: as §3
T3 sequence (whole entry): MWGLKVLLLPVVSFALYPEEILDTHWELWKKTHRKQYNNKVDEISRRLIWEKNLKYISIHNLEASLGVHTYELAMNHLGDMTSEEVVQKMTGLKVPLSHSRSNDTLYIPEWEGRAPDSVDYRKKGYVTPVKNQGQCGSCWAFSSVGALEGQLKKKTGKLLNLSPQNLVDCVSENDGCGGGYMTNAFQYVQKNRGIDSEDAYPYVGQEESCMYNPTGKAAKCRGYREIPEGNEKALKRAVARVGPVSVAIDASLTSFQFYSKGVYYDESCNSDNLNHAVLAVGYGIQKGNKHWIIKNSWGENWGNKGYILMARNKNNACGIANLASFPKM

[9] = molecular target: T4, Caspase-5 (Homo sapiens) (UniProt P51878); test: Inhibition of recombinant human caspase 5 using LEHDGP substrate at up to 20 uM after 3 hrs; outline: as §3
T4 sequence (whole entry): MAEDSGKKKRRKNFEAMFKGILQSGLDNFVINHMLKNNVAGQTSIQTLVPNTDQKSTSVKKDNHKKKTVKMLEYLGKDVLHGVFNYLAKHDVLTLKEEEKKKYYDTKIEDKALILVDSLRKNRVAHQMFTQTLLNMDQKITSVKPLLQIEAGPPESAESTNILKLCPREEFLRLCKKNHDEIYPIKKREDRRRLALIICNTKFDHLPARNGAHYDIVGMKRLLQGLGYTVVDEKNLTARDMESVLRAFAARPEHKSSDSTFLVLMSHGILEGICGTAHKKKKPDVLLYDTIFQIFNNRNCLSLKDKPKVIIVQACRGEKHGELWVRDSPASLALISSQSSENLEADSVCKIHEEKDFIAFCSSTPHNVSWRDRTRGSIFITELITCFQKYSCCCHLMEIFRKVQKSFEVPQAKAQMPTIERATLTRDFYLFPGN

[10] = molecular target: Cathepsin S (Homo sapiens) (UniProt P25774); test: Inhibition of recombinant human cathepsin S using RTLTAK substrate at up to 20 uM after 3 hrs; outline: as §2
Cathepsin S (Homo sapiens), sequence (P25774 115-331 limits assumed): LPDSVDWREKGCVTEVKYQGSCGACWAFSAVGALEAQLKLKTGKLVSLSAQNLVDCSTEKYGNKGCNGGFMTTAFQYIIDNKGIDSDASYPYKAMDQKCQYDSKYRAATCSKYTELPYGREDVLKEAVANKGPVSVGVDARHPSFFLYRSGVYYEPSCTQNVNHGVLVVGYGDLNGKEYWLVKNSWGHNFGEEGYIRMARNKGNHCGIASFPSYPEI

| Compound | IC50 [1] | IC50 [2] | inhibition [3] | inhibition [4] | inhibition [5] | inhibition [6] | inhibition [7] | inhibition [8] | inhibition [9] | inhibition [10] |
| --- | --- | --- | --- | --- | --- | --- | --- | --- | --- | --- |
| Cc1cc(CNC(=O)c2cc(C(=O)NCc3ccc(F)c(C)c3)ncn2)ccc1F | > 20 µM | > 20 µM |  |  |  |  |  |  |  |  |
| Cn1c(=O)n(Cc2ccc(C(=O)O)cc2)c(=O)c2cc(C#CCc3ccccc3)ccc21 | > 2.5 µM | > 2.5 µM |  |  |  |  |  |  |  |  |
| Cc1ccc(CSc2nc(O)c3c(n2)CCC3)cc1 |  |  | < 10% | < 10% | > 10% | < 10% | < 10% | 20% | > 10% | < 10% |
| COC(=O)c1ccc(CSc2nc3c(c(=O)[nH]2)CCC3)cc1 | > 20 µM | > 20 µM | < 10% | < 10% | > 10% | < 10% | < 10% | < 10% | < 10% | < 10% |
| Oc1nc(SCc2ccc(Cl)cc2)nc2c1CCC2 | 8.6 µM | > 20 µM | < 10% | < 10% | > 10% | < 10% | < 10% | < 10% | < 10% | < 10% |
